From ChEMBL document CHEMBL1667823, “Design and synthesis of 4-arylpiperidinyl amide and N-arylpiperdin-3-yl-cyclopropane carboxamide derivatives as novel melatonin receptor ligands” (Bioorg Med Chem Lett, 2011) come the findings set out here.

Series [1] can be described thus: Binding affinity to rat MT1 receptor expressed in CHO-Galpha16 cells assessed as Ca2+ mobilization after 20 mins by FLIPR assay. Format: cell-based. In a few lines: (§1)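 CHO-Galpha16 cells expressing rat MT1 or MT2, plated 24 h ahead, loaded with Fluo4-AM (1.5 final) plus pluronic acid in HBSS/20 mM HEPES/0.1% BSA pH 7.4 with 2.5 mM probenecid, 1 h at 37 °C, then washed. Ca2+ read by FLIPR. Agonist mode: 15 s baseline, compound added, 3 min read. Antagonist mode: compound preincubated 20 min at room temperature, then melatonin at EC80, 3 min read.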

Series [2] in a line: Binding affinity to rat MT2 receptor expressed in CHO-Galpha16 cells assessed as Ca2+ mobilization after 20 mins by FLIPR assay. The format is cell-based. In a few lines:
as §1

The subject of series [3] is CHO-Galpha16. Description: Intrinsic activity at rat MT1 receptor expressed in CHO-Galpha16 cells assessed as Ca2+ mobilization after 20 mins by FLIPR assay relative to ramelteon. Format: cell-based. In a few lines: as §1
For series [4], the species on record is Rattus norvegicus. Description: Intrinsic activity at rat MT2 receptor expressed in CHO-Galpha16 cells assessed as Ca2+ mobilization after 20 mins by FLIPR assay relative to agomelatine. The format is cell-based. Put shortly: as §1
Series [5] can be described thus: Displacement of [3H]melatonin from rat MT1 receptor expressed in CHO-Galpha16 cells. The format is cell-based. Put shortly:
(§2)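 Rat MT1 or MT2 membranes from CHO-Galpha16 cells incubated with [3H]-melatonin (0.5 nM final, 80 Ci/mmol) in 50 mM Tris/HCl pH 7.4, 5 mM MgCl2. Nonspecific binding defined with excess melatonin. Stopped by rapid GF/B filtration with five ice-cold washes. Ki from IC50 via Cheng–Prusoff.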

Series [6] is described as follows: Displacement of [3H]melatonin from rat MT2 receptor expressed in CHO-Galpha16 cells. The format is cell-based. Put shortly:
as §2

The subject of series [7] is Liver microsomes. As to the kind of experiment: Intrinsic clearance in human liver microsome at 1 uM by LC/MS analysis. The format is ADME. In a few lines:
(§3)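 Compound at 1 µM incubated with liver microsomes (0.5 mg/mL protein) and an NADPH-regenerating system, sampled at 0, 5, 15, 30 and 60 min. Quenched, centrifuged supernatants analysed by LC/MS for remaining parent to estimate T1/2.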

The subject of series [8] is Liver microsomes. Description: Intrinsic clearance in rat liver microsome at 1 uM by LC/MS analysis. Format: ADME. Put shortly: as §3
Series [9] can be described thus: Drug level in rat brain at 10 mg/kg, ip after 1 hr. Format: ADME, organism-based. More on the design: dose 10 mg/kg, route intraperitoneal. The settings on record: read-out: Drug uptake. Put shortly: (§4)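 Rats dosed 10 mg/kg IP, with brain and plasma concentrations taken at 1 h. Vehicle varied: 20% HP-bCD, 15% Solutol, or 10% DMSO with 2.5% PEG400 in 15% Solutol. B/P is the brain-to-plasma concentration ratio.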

The nature of series [10]: Drug level in rat plasma at 10 mg/kg, ip after 1 hr. Format: ADME, organism-based. Details: dose 10 mg/kg, route intraperitoneal. Conditions: read-out: Drug uptake. In a few lines:
as §4

The nature of series [11]: Ratio of drug level in rat brain to plasma at 10 mg/kg, ip after 1 hr. More on the design: dose 10 mg/kg, route intraperitoneal. The format is ADME, organism-based. In a few lines:
as §4

The test system of series [12] is CHO-Galpha16. Description: Inhibition of rat MT1 receptor expressed in CHO-Galpha16 cells relative to control. Conditions: dose or concentration not given here. The format is cell-based. Details: concentration or dose not given beside the values. Put shortly: as §1

In the case of `COc1cccc(C2CCN(C(=O)C(C)C)CC2)c1`, the EC50 in [1] was 98 nM; in series [2], 19 nM. Further, the results for the Intrinsic activity in series [3] and in [4] were 87% and 76%, respectively. The Ki was 160 nM in series [5] and 31 nM in series [6].
Regarding `CCC(=O)NCC[C@@H]1CCc2ccc3c(c21)CCO3` [RAMELTEON], the EC50 is 3.1 nM in series [1] and 0.89 nM in series [2]. Further, the Intrinsic activity in series [3] turned out to be 100%; in series [4], 95%. Also, the values for the Ki in [5] and in series [6] were 2 nM and 0.03 nM, respectively. Further, the clearance in series [7] amounted to 47 µL/min/mg; in series [8], 60 µL/min/mg. For the same compound, the concentration at 1 h came to 390 nM in [9] and 580 nM in [10]. The Kp at 1 h in series [11] came out at 0.7.
Consider `CCC(=O)N1CCC(c2cccc(OC)c2)CC1`, for which the EC50 in series [1] is 1300 nM; in [2] it was 42 nM. Moreover, the Intrinsic activity in series [3] came out at 31%; in [4], 66%. Moreover, the results for the Ki in [5] and in [6] were 810 nM and 150 nM, respectively.
Turning to `COc1cccc(N2CC(NC(=O)C3CC3)Cc3ccccc32)c1` (racemic), the values for the EC50 in series [1] and in series [2] were 170 nM and 50 nM, respectively. In addition, the Intrinsic activity in series [3] was determined as 84%; in series [4] it was 35%. The figures for the Ki in series [5] and in [6] were 75 nM and 6.7 nM, respectively.
With `CCOc1cccc(C2CCN(C(=O)C3CC3)CC2)c1`, the Ki in series [5] stood at 5700 nM; in series [6], 4100 nM.
Regarding `COc1cccc(C2CCN(C(=O)[C@H]3C[C@@H]3C)CC2)c1`, the results for the EC50 in [1] and in series [2] were 610 nM and 140 nM, respectively. Moreover, the values for the Intrinsic activity in series [3] and in [4] were 19% and 65%, respectively. Moreover, the Ki in series [5] worked out at 150 nM; in series [6], 35 nM.
As to `COc1ccc2cccc(CCNC(C)=O)c2c1` [AGOMELATINE], the EC50 is 2.1 nM in [1] and 1.4 nM in [2]. Besides, the results for the Intrinsic activity in series [3] and in series [4] were 94% and 100%, respectively. For the same compound, the values for the Ki in series [5] and in series [6] were 1.2 nM and 0.14 nM, respectively. The results for the clearance in series [7] and in series [8] were 361 µL/min/mg and 144 µL/min/mg, respectively. The concentration at 1 h was 1030 nM in series [9] and 700 nM in [10]. In series [11], the Kp at 1 h worked out at 1.5.
For `COc1ccccc1C1CCN(C(=O)C2CC2)CC1`, the EC50 in [1] and in series [2] was more than 10000 nM in each case. Besides, the Intrinsic activity in series [3] was 2%; in series [4] it was 3%.
On to `COc1cccc(N2CCC[C@H](NC(=O)C3CC3)C2)c1`, for which the EC50 in series [1] was found to be 3.9 nM; in [2], 6.2 nM. Also, the Intrinsic activity in [3] came out at 77%; in [4], 74%. Also, the Ki in series [5] amounted to 9.9 nM; in series [6] it was 2.7 nM. Moreover, the clearance amounted to 28 µL/min/mg in series [7] and 616 µL/min/mg in series [8]. For the same compound, the concentration at 1 h in series [9] was 180 nM; in series [10] it was 730 nM. Besides, the Kp at 1 h in series [11] was 0.2.
Consider `COc1ccc(C2CCN(C(=O)C3CC3)CC2)cc1`, for which the EC50 was more than 10000 nM in series [1] and 5000 nM in [2]. The Intrinsic activity was determined as 58% in series [3] and 94% in series [4]. Further, the values for the Ki in series [5] and in series [6] were 1100 nM and 870 nM, respectively.
On to `Cc1cccc(C2CCN(C(=O)C3CC3)CC2)c1`, for which the EC50 in [1] and in [2] was more than 10000 nM throughout. In addition, the Intrinsic activity in [3] amounted to 0.4%; in series [4], 15%.
With `COc1cccc(C2CCN(C(C)=O)CC2)c1`, the EC50 in [1] and in series [2] was more than 10000 nM each time. The Intrinsic activity was 6% in series [3] and 19% in [4].
For `O=C(N[C@H]1CCCN(c2cccc(OC(F)(F)F)c2)C1)C1CC1`, the results for the EC50 in [1] and in series [2] were more than 10000 nM and 12 nM, respectively. The Intrinsic activity in [3] was found to be 1%; in [4], 53%. Besides, the IC50 in [5] is 2100 nM. Besides, the Ki in [5] turned out to be 190 nM; in [6], 66 nM. Further, the inhibition in [12] is 95%.
As for `O=C(N[C@H]1CCCN(c2cccc(OC(F)F)c2)C1)C1CC1`, the EC50 in series [1] turned out to be 390 nM; in [2], 4.2 nM. The Intrinsic activity in series [3] was found to be 21%; in [4], 57%. In [5], this compound yielded an IC50 of 870 nM. The values for the Ki in series [5] and in series [6] were 410 nM and 44 nM, respectively. In addition, the inhibition in series [12] was found to be 96%. Also, the clearance in series [7] worked out at 48 µL/min/mg; in series [8] it was 485 µL/min/mg.
For `COc1cccc(C2CCN(C(=O)C3CCCC3)CC2)c1`, the 50% effective concentration (EC50) in [1] amounted to 210 nM; in series [2], 110 nM. For the same compound, the Intrinsic activity in series [3] was 67%; in series [4], 74%.
The corresponding values for `COc1cccc(C2CCN(C(=O)C3CCCCC3)CC2)c1` are 7500 nM, 2800 nM, 42% and 36%.
Turning to `COc1cccc(C2CCN(C(=O)C3CC3(C)C)CC2)c1` (centres undefined), the EC50 turned out to be 640 nM in series [1] and 147 nM in series [2]. The Intrinsic activity was found to be 33% in series [3] and 30% in [4].
`COc1ccc(C2CCN(C(C)=O)CC2)cc1`: the EC50 in series [1] stood at 1700 nM; in series [2], 3400 nM. For the same compound, the figures for the Intrinsic activity in series [3] and in series [4] were 34% and 140%, respectively. The Ki in series [5] worked out at 4700 nM; in series [6], 360 nM.
With `COc1cccc(C2CCN(C(=O)c3ccccc3)CC2)c1`, the results for the EC50 in [1] and in series [2] were more than 10000 nM and 4400 nM, respectively. Moreover, the Intrinsic activity in series [3] came to 12%; in series [4], 60%. For the same compound, the Ki in [5] turned out to be 650 nM; in [6], 110 nM.
As for `COc1cccc(C2CCN(C(=O)C3CCC3)CC2)c1`, the EC50 was determined as 380 nM in series [1] and 200 nM in series [2]. Besides, the figures for the Intrinsic activity in series [3] and in [4] were 52% and 62%, respectively. For the same compound, the Ki in series [5] stood at 140 nM; in series [6] it was 67 nM.
For the compound `COc1cccc(N2CCCC2CNC(=O)C2CC2)c1` (racemic), the values for the concentration for a half-maximal effect (EC50) in series [1] and in series [2] were 18 nM and 2.5 nM, respectively. Besides, the values for the Intrinsic activity in series [3] and in [4] were 89% and 98%, respectively. Moreover, the Ki in [5] turned out to be 21 nM; in [6] it was 3.3 nM.
Turning to `CC(C)Oc1cccc(C2CCN(C(=O)C3CC3)CC2)c1`, the EC50 in series [1] and in series [2] was more than 10000 nM in each case. Moreover, the Intrinsic activity is 9% in [3] and 10% in series [4].
For the compound `COc1cccc(C2CCN(C(=O)CC(C)C)CC2)c1`, the results for the EC50 in series [1] and in series [2] were 1700 nM and 1800 nM, respectively. For the same compound, the Intrinsic activity in [3] turned out to be 39%; in series [4] it was 35%.
On the same counts, the results for `O=C(C1CC1)N1CCC(c2cccc(O)c2)CC1` are more than 10000 nM, 3600 nM, 96% and 23%.
On to `CCC(CC)C(=O)N1CCC(c2cccc(OC)c2)CC1`, for which the EC50 in [1] is 2300 nM; in series [2], 790 nM. Further, the Intrinsic activity came out at 32% in series [3] and 35% in [4].
Turning to `COc1ccc2[nH]cc(CCNC(C)=O)c2c1` [MELATONIN], the concentration giving a half-maximal response (EC50) in series [1] was determined as 0.56 nM; in [2] it was 1.1 nM. The Intrinsic activity in series [3] and in [4] was 97% each time. The Ki in [5] stood at 0.99 nM; in series [6], 0.58 nM.
As for `COc1cccc(-c2cccc(NC(=O)C3CC3)n2)c1`, the results for the EC50 in [1] and in series [2] were more than 10000 nM and 1200 nM, respectively. Further, the results for the Intrinsic activity in series [3] and in series [4] were 15% and 57%, respectively. For the same compound, the IC50 in series [5] was 3800 nM. In addition, the figures for the Ki in series [5] and in series [6] were 1500 nM and 83 nM, respectively. Further, the inhibition in series [12] worked out at 41%.
For `COc1cc(N2CCC[C@H](NC(=O)C3CC3)C2)ccc1Cl`, the EC50 in series [1] was found to be 0.74 nM; in [2] it was 2.3 nM. Also, the values for the Intrinsic activity in [3] and in series [4] were 73% and 65%, respectively. Further, the results for the Ki in [5] and in [6] were 1.2 nM and 2.1 nM, respectively. Further, the clearance in series [7] amounted to 45 µL/min/mg; in series [8], 199 µL/min/mg.
